A value given as a limit tells only on which side of the number the result lay.

A short description of data set [1]: Selectivity index, ratio of IC50 for ovine COX1 to IC50 for human recombinant COX2. In a few lines:
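IC50 (COX-1)/IC50 (COX-2). Both IC50 values come from the EIA described above, run with ovine COX-1 or human recombinant COX-2 under the same buffer, preincubation, arachidonic acid and duplicate conditions.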

In data set [2] the target is T1, Prostaglandin G/H synthase 2 (Homo sapiens, UniProt P35354).
T1 sequence (P35354 whole entry): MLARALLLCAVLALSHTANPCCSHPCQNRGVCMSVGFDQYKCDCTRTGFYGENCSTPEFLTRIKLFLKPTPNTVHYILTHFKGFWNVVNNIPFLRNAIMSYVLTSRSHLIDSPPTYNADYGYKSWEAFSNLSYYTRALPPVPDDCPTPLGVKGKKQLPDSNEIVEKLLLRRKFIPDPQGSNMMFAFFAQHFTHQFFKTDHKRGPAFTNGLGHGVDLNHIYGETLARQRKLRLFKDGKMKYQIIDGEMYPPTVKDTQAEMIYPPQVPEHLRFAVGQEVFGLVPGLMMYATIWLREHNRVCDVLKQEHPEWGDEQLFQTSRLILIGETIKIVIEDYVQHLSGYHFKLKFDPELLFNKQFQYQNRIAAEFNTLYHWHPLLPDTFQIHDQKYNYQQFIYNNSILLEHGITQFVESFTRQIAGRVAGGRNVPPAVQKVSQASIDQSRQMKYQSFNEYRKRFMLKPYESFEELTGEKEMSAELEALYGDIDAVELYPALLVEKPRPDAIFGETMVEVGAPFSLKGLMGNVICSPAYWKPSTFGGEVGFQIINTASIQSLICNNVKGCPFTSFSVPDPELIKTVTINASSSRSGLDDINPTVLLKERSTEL
The data set can be described thus: Inhibition of human recombinant COX2 using arachidonic acid as substrate incubated for 10 mins prior to substrate addition measured after 2 mins by enzyme immunoassay.

Data set [3] addresses T2, Prostaglandin G/H synthase 1 (Ovis aries, UniProt P05979).
T2 sequence (P05979 whole entry): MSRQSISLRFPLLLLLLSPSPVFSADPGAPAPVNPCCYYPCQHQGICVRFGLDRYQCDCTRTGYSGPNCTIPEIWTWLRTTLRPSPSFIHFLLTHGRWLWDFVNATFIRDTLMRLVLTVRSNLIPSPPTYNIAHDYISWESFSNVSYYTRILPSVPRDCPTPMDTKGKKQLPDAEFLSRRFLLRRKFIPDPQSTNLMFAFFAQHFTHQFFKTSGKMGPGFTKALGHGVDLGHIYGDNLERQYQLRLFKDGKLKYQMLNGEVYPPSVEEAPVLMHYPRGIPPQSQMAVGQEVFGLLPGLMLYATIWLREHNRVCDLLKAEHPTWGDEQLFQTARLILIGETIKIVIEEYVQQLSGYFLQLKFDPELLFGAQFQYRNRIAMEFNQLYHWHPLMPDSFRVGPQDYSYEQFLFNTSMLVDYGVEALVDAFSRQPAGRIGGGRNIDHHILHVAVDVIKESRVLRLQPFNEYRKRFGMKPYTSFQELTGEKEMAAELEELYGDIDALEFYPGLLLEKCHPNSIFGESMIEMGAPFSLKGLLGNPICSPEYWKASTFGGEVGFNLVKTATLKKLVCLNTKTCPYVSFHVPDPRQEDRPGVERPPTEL
The data set can be described thus: Inhibition of ovine COX1 using arachidonic acid as substrate incubated for 10 mins prior to substrate addition measured after 2 mins by enzyme immunoassay. The essentials: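 Ovine COX-1 in 0.1 M Tris-HCl pH 8.0 with 5 mM EDTA, 2 mM phenol and heme. Test concentrations were 0, 0.01, 0.1, 1, 10 and 50 (final volume 1 ml). Preincubated 10 min at 37 °C, then arachidonic acid (100) was added and the reaction was stopped with 1 M HCl after 2 min. PGF2α (from SnCl2 reduction of PGH2) was quantified by competitive EIA at 410 nm. IC50 was taken from the concentration–inhibition curve, duplicates.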

The subject of data set [4] is Rattus norvegicus. The experiment in a line: Ulcerogenic effect in fasted Wistar albino rat at 25 mg/kg, po measured 2 hrs post last dose. It is filed as toxicity, organism-based. Further details: dose 25 mg/kg, route oral. The settings on record: in vivo. In a few lines: (§1)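 Adult male Wistar albino rats (120–150 g), five per group, fasted 18 h before dosing. Oral doses were given for three successive days (test compounds 50 mg/kg, ibuprofen 25 mg/kg; control 10% aqueous DMSO), with feeding 2 h after dosing. Stomachs were removed 2 h after the last dose, opened along the greater curvature, rinsed with 0.9% NaCl and examined under a 10× lens. Ulcer index followed Robert's method (incidence/10, mean ulcer number, severity score).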

In data set [5] the test system is Rattus norvegicus. The experiment in a line: Ulcerogenic effect in fasted Wistar albino rat assessed as reduction in ulcerogenic potential at 50 mg/kg, po measured 2 hrs post last dose relative to celecoxib. On the set-up: dose 50 mg/kg, route oral; scale not given: the % may be the effect or the level left. The settings on record: in vivo. Type of data set: toxicity, organism-based.

In data set [6] the test system is Rattus norvegicus. The data set can be described thus: Ulcerogenic effect in fasted Wistar albino rat at 50 mg/kg, po measured 2 hrs post last dose. Type of data set: toxicity, organism-based. Further details: dose 50 mg/kg, route oral. The settings on record: in vivo. In a few lines: as §1
Data set [7] relates to Rattus norvegicus. The data set can be described thus: Antiinflammatory activity in Wistar albino rat assessed as inhibition of formalin-induced paw edema at 50 mg/kg, po administered 1 hr prior to formalin challenge measured after 3 hrs relative to control. Type of data set: functional. The essentials:
(§2)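 Adult male Wistar albino rats (120–150 g), five per group. Dosed orally at 50 mg/kg in 10% aqueous DMSO (v/v) 1 h before 0.1 ml of 2.5% formalin was injected subcutaneously into the right hind paw; vehicle-only control group. Paw thickness was measured by Vernier caliper at 0 h and at 30 min, 1, 2 and 3 h. Edema inhibition % = (Vc − Vt)/Vc × 100; means of five ± S.E.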

The test system of data set [8] is Rattus norvegicus. The data set can be described thus: Antiinflammatory activity in Wistar albino rat assessed as inhibition of formalin-induced paw edema at 50 mg/kg, po administered 1 hr prior to formalin challenge measured after 2 hrs relative to control. It is filed as functional. The essentials: as §2
Data set [9] relates to Rattus norvegicus. The data set can be described thus: Antiinflammatory activity in Wistar albino rat assessed as inhibition of formalin-induced paw edema at 50 mg/kg, po administered 1 hr prior to formalin challenge measured after 1 hr relative to control. Type of data set: functional. In a few lines:
as §2

For data set [10], the system named is Rattus norvegicus. The data set can be described thus: Antiinflammatory activity in Wistar albino rat assessed as inhibition of formalin-induced paw edema at 50 mg/kg, po administered 1 hr prior to formalin challenge measured after 30 mins relative to control. Type of data set: functional. The essentials: as §2

Usually IC50 stands for the midpoint of a concentration-inhibition curve. Regarding `COc1cc2occc2c(OC)c1-c1cc(-c2ccccc2)n(-c2ccc(S(N)(=O)=O)cc2)n1`, the Ratio IC50 in data set [1] is over 1.43. The IC50 in [2] is 35000 nM; in data set [3], over 50 µM.
For `COc1c(-c2cc(C(F)(F)F)nn2-c2ccc(S(N)(=O)=O)cc2)c(O)cc2occc12`, in [1], the Ratio IC50 is over 7.14. The results for the IC50 in [2] and in [3] were 7000 nM and over 50 µM, respectively.
The compound `CC(C)Cc1ccc(C(C)C(=O)O)cc1` (centres undefined) [IBUPROFEN] registered a UI in data set [4] of 22.32.
In general, inhibition in vivo refers to the change of the read-out against control, counted positive when it falls. As for `COc1c(-c2cc(-c3cccnc3)nn2-c2ccc(S(N)(=O)=O)cc2)c(O)c(OC)c2occc12`, the Activity in data set [5] is given as 40%. In data set [6], this compound displayed a UI of 10.5. Also, the inhibition in vivo at 50 mg/kg in [7] came to 100%; in data set [8], 100%; in [9], 96.5%; in [10], 90.7%. For the same compound, the Ratio IC50 in [1] is over 139. Besides, the results for the IC50 in [2] and in data set [3] were 360 nM and over 50 µM, respectively.
As to `Cc1ccc(-c2cc(C(F)(F)F)nn2-c2ccc(S(N)(=O)=O)cc2)cc1` [CELECOXIB], the UI in data set [6] worked out at 16.12. In addition, the inhibition in vivo at 50 mg/kg worked out at 100% in data set [7], 100% in data set [8], 100% in [9] and 94.4% in data set [10].
On to `COc1cc2occc2c(OC)c1-c1cc(-c2ccc(F)cc2)n(-c2ccc(S(N)(=O)=O)cc2)n1`, for which, in data set [6], the UI was determined as 11.75. The inhibition in vivo at 50 mg/kg worked out at 83.6% in [7], 82.8% in data set [8], 82.5% in [9] and 79.6% in data set [10]. The Ratio IC50 in [1] was over 109. In addition, the IC50 in [2] was 460 nM; in data set [3] it was over 50 µM.
For the compound `COc1c(-c2cc(C)nn2-c2ccc(S(N)(=O)=O)cc2)c(O)cc2occc12`, in [1], the Ratio IC50 was over 6.67. Also, the IC50 is 7500 nM in data set [2] and over 50 µM in [3].
Compound `COc1c(-c2cc(-c3cccnc3)nn2-c2ccc(S(N)(=O)=O)cc2)c(O)cc2occc12` showed a UI in [6] of 13.82. The inhibition in vivo at 50 mg/kg is 100% in data set [7], 100% in data set [8], 96.2% in data set [9] and 90.1% in data set [10]. Moreover, the Ratio IC50 in data set [1] was over 125. Further, the IC50 is 400 nM in data set [2] and over 50 µM in data set [3].
Turning to `COc1c(-c2cc(C(F)(F)F)nn2-c2ccc(S(N)(=O)=O)cc2)c(O)c(OC)c2occc12`, the UI in data set [6] is 11.56. Also, the inhibition in vivo at 50 mg/kg in data set [7] came out at 91.8%; in [8] it was 87.9%; in data set [9], 79%; in data set [10], 72.2%. Moreover, in [1], the Ratio IC50 was over 96.2. Further, the figures for the half-inhibitory concentration (IC50) in data set [2] and in [3] were 520 nM and over 50 µM, respectively.
In the case of `COc1cc2occc2c(OC)c1-c1cc(-c2ccc(Cl)cc2)n(-c2ccc(S(N)(=O)=O)cc2)n1`, in data set [1], the Ratio IC50 is over 1.93. Also, the IC50 in [2] is 26000 nM; in [3] it was over 50 µM.
`COc1cc2occc2c(OC)c1-c1cc(-c2ccc(C(F)(F)F)cc2)n(-c2ccc(S(N)(=O)=O)cc2)n1` returned a UI in data set [6] of 10.5. Besides, the inhibition in vivo at 50 mg/kg stood at 91.8% in data set [7], 94.8% in data set [8], 77.2% in data set [9] and 66.7% in data set [10]. In addition, the Ratio IC50 in data set [1] was over 147. Moreover, the IC50 was 340 nM in [2] and over 50 µM in data set [3].

The values above are taken from ChEMBL document CHEMBL3124807 (Eur J Med Chem, 2014).
